Source: ChEMBL document CHEMBL2331332 (J Med Chem, 2013)

Tests used:
[1] = molecular target: T1, Prostaglandin E synthase (Homo sapiens, UniProt O14684); experiment: Inhibition of PGES-1 in human whole blood assessed as LPS-induced PGE2 formation incubated for 15 mins prior to LPS addition measured after 24 hrs by EIA
T1 sequence (O14684 whole entry): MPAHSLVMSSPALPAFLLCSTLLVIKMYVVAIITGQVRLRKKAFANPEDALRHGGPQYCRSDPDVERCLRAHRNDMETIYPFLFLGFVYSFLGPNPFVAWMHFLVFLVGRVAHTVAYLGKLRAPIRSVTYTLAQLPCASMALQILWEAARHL
In short: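 Fresh heparinized blood came from healthy volunteers free of NSAIDs for at least 14 days. It was preincubated 15 min at 37 °C with compound or DMSO vehicle. LPS (final 100 μg/mL) was then added for 24 h at 37 °C. Plasma was obtained by centrifugation at 4 °C, and PGE2 was read by EIA.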

[2] = molecular target: T1, Prostaglandin E synthase; experiment: Inhibition of full-length microsomal PGES-1 (unknown origin) expressed in Escherichia coli Rosetta(DE3) using PGH2 as substrate assessed as inhibition of PGH2 conversion to PGE2 incubated 15 mins prior to substrate addition measured after 1 min by EIA
In short: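 Reactions used 2.5 mM cofactor and 17 μM PGH2 for 1 min at 4 °C, then were stopped, and PGE2 was quantified by EIA. IC50 came from dose-response curves. Mean ± SEM, n = 3.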

[3] = molecular target: T2, Polyunsaturated fatty acid 5-lipoxygenase (Homo sapiens) (UniProt P09917); experiment: Inhibition of 5-LOX (unknown origin) at 10 uM by human whole blood LTB4 assay
T2 sequence (whole entry): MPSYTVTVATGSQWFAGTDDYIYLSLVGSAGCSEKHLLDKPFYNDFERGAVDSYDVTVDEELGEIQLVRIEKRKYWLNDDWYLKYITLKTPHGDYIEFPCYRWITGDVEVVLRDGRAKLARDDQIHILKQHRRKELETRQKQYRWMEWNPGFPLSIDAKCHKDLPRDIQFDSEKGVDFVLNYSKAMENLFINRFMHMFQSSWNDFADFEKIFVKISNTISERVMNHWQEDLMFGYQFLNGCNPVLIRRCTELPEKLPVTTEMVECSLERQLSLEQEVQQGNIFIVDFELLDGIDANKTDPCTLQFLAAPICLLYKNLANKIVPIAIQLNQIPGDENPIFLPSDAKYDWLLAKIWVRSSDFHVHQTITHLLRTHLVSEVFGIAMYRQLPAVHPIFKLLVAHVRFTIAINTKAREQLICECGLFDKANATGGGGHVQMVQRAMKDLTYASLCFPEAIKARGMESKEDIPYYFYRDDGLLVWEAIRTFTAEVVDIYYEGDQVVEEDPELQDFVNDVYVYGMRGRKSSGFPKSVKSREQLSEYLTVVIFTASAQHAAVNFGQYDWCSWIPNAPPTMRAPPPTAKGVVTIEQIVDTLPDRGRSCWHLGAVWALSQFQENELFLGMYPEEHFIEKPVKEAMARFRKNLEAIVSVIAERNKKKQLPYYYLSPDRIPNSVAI

[4] = system: Prostaglandin G/H synthase 1 (COX-1); experiment: Inhibition of COX-1 (unknown origin)-mediated TMPD oxidation using PGG2 as substrate at 100 uM incubated 15 mins prior to substrate addition measured after 36 secs by spectrophotometric analysis; conditions: Homo sapiens
[5] = system: Prostaglandin G/H synthase 2 (COX-2); experiment: Inhibition of COX-2 (unknown origin)-mediated TMPD oxidation using PGG2 as substrate at 100 uM incubated 15 mins prior to substrate addition measured after 36 secs by spectrophotometric analysis; conditions: Homo sapiens
[6] = molecular target: T2, Polyunsaturated fatty acid 5-lipoxygenase (Homo sapiens); experiment: Inhibition of 5-LOX-mediated LTB4 formation in human whole blood at 10 uM incubated for 20 mins prior to substrate addition measured after 0.5 hrs by EIA in presence of calcium ionophore A23187
In short: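 Human whole blood was stimulated with calcium ionophore A23187 (final 20 μg/mL) for 0.5 h at 37 °C to induce LTB4 formation. Compounds were tested at 10 μM.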

SMILES | IC50 [1] [µM] | IC50 [2] [µM] | further results
Cn1c(=O)c(/C(=N/Nc2ccc([N+](=O)[O-])cc2[N+](=O)[O-])c2nnn[nH]2)c(O)c2ccccc21 | > 200 | 1.7 | 
Cc1ccc([N+](=O)[O-])cc1NC(=O)CSc1nnc(CNC(=O)COc2c(C)cccc2C)n1C |  | 0.71 | 
C=CCn1c(SCC(=O)c2ccc3c(c2)Cc2ccccc2-3)nnc1-c1ccc(OC)cc1 |  | 0.91 | 
O=C(CSc1ncc(-c2ccccc2)nn1)c1ccccc1 |  | 32.5 | 
Cc1ccc(N2CCn3c(SCC(=O)Nc4cc(C)ccc4C)nnc32)cc1 |  | > 100 | 
CC1=NN(c2ccc([N+](=O)[O-])cc2)C(=O)/C1=N\Nc1ccccc1C(=O)O | 17 | 0.01 | inhibition [3]: 10%; inhibition [4]: 1%; inhibition [5]: 2.5%; inhibition [6]: < 1%
Cc1ccc([N+](=O)[O-])cc1NC(=O)CSc1nnc(CSCc2ccccc2)n1C |  | 0.24 | 
CCn1c(CNc2ccc(C)cc2C)nnc1SCC(=O)c1ccc(C)cc1 |  | 7.5 | 
Cc1ccc(C)c(NC(=O)CSc2nnc(CNc3c(C)cccc3C)n2C)c1 |  | 3.6 | 
CCOC(=O)c1ccc(NC(=O)CSc2nnc(CNc3c(C)cccc3C)n2C)cc1 |  | 5.4 | 
Cc1ccc(-c2nnc(SCC(=O)c3c[nH]c4ccccc34)nc2-c2ccc(C)cc2)cc1 |  | 0.48 | 
CCCCCCCCCSc1nnc(-c2ccc(OC)cc2)c(-c2ccc(OC)cc2)n1 |  | 32.9 | 
Cc1cccc(C)c1NCc1nnc(SCc2ccc(Cl)cc2)n1-c1ccccc1 |  | 19.4 | 
CCn1c(CNc2ccc(C)cc2C)nnc1SCC(=O)Nc1ccc(C)cc1 |  | 5.1 | 
Cc1ccc([N+](=O)[O-])cc1NC(=O)CSc1nnc(CNc2ccc(Cl)cc2)n1C |  | 0.033 | 
Cc1ccc(C)c(NC(=O)CSc2nnc(CNc3c(C)cccc3C)n2-c2ccccc2)c1 |  | 13.6 | 
COc1ccc(OC)c(NC(=O)CSc2nnc(CNc3c(C)cccc3C)n2C)c1 |  | 0.93 | 
O=C(COC(=O)c1ccc2c(c1)C(=O)N(c1ccc(Oc3ccccc3)cc1)C2=O)c1ccc(Br)cc1 | 200 | 1.7 | 
COc1ccc(CN2C(=O)/C(=C/c3ccc(OCc4ccc([N+](=O)[O-])cc4)c(Br)c3)S/C2=N\c2ccccc2)cc1 | 120 | 0.038 | 
Cc1cccc(C)c1NCc1nnc(SCC(=O)Nc2ccc(F)cc2)n1-c1ccccc1 |  | 9.2 | 
Cc1ccc(C(=O)O)cc1-c1ccc(/C=C2\SC(=O)N(CC(=O)Nc3ccccc3)C2=O)o1 | 160 | 1.2 | 
C=CCSc1nnc2c(n1)OC(c1ccc(-c3cccc([N+](=O)[O-])c3)o1)Nc1ccccc1-2 (configuration not stated) | > 200 | 1.6 | 
C=CCn1c(CNc2c(C)cccc2C)nnc1SCC(=O)Nc1ccccc1C |  | 12.6 | 
Clc1ccc(CSc2nnc(-c3ccccc3)c(-c3ccccc3)n2)cc1 |  | > 100 | 
Cc1ccc2[nH]c3c(c2c1)CCC/C3=N\N=C1/CCCc2c1[nH]c1ccc(C)cc21 | > 200 | 5 | 
O=C(CSc1nnc(-c2ccccc2)c(-c2ccccc2)n1)c1c[nH]c2ccccc12 |  | 0.5 | 
CCn1c(CNC(=O)c2ccc(C)cc2)nnc1SCC(=O)Nc1cc([N+](=O)[O-])ccc1C |  | 0.054 | 
O=C(CSc1nc(-c2ccccc2)c(-c2ccccc2)[nH]1)c1ccccc1 |  | 10.4 | 

SMILES | IC50 [1] [µM] | IC50 [2] [µM] | further results
Clc1ccc(/C=C/c2cc(-c3ccc(-c4ccccc4)cc3)nc3ccc4ccccc4c23)cc1 | 8.5 | 0.0065 | inhibition [3]: 10%; inhibition [4]: < 1%; inhibition [5]: 1.8%; inhibition [6]: < 1%
O=C(N/N=C/c1ccc([N+](=O)[O-])cc1)c1cc(OCc2ccccc2)c(OCc2ccccc2)c(OCc2ccccc2)c1 | 200 | 0.1 | 
O=C(CSc1nnc(-c2ccccc2)c(-c2ccccc2)n1)c1ccccc1 |  | 2.5 | 
COc1cc(NC(=O)c2nn3c(C(F)(F)F)cc(-c4ccc(Br)cc4)nc3c2Cl)cc([N+](=O)[O-])c1 | 8.5 | 0.0097 | inhibition [3]: 39%; inhibition [4]: < 1%; inhibition [5]: -2.2%; inhibition [6]: < 1%
CC1=NN(c2ccc(Cl)c(Cl)c2)C(=O)/C1=C/c1cc(Br)ccc1OCC(=O)O | 18.5 | 0.17 | 
Cc1cc(C)c2oc(-c3ccc(C)c(NC(=O)c4cccc([N+](=O)[O-])c4)c3)nc2c1 | 6.2 | 0.0046 | inhibition [3]: 30%; inhibition [6]: < 1%
COc1ccc(-c2nnc(SCC(=O)Nc3ccc(Cl)cc3)nc2-c2ccc(OC)cc2)cc1 |  | 3.1 | 
O=C(CSc1nnc(-c2ccccc2)c(-c2ccccc2)n1)c1cccs1 |  | 9.6 | 
Cc1nc2sc3c(c2c(=O)n1/N=C/c1cc([N+](=O)[O-])cc([N+](=O)[O-])c1O)CCCC3 | 130 | 1.8 | 
Cc1ccc([N+](=O)[O-])cc1NC(=O)CSc1nnc(-c2ccccc2C)n1C |  | 54.5 | 
C/C(=N\NC(=O)c1ccc([N+](=O)[O-])c(C)c1)c1cccc(NC(=O)COc2ccc(Cl)cc2Cl)c1 | 66 | 0.057 | 
CC(C)(C)C(=O)CSc1nnc(-c2ccccc2)c(-c2ccccc2)n1 |  | 17.8 | 
Cc1ccc([N+](=O)[O-])cc1NC(=O)CSc1nnc(CC(=O)Nc2ccccc2)n1C |  | 0.1 | 
COc1cc(-c2cc(C(=O)O)c3c(ccc4ccccc43)n2)ccc1OCCCC#N | 4.4 | 0.0011 | inhibition [3]: < 1%; inhibition [4]: 4.1%; inhibition [5]: 1%; inhibition [6]: < 1%
COc1ccc(C(=O)CSc2nnc(-c3ccc(OC)cc3)c(-c3ccc(OC)cc3)n2)cc1 |  | 1 | 
COc1ccc(C(=O)CSc2nnc(-c3ccco3)c(-c3ccco3)n2)cc1 |  | 5 | 
O=C(CSc1nnc(-c2ccccc2)c(-c2ccccc2)n1)C12CC3CC(CC(C3)C1)C2 |  | 13.9 | 
CCCCCCCSc1nnc(-c2ccc(OC)cc2)c(-c2ccc(OC)cc2)n1 |  | 45.4 | 
Cc1ccc([N+](=O)[O-])cc1NC(=O)CSc1nnc(Cc2ccccc2)n1C |  | 0.8 | 
CC(c1ccccc1)N1C(=O)c2ccc(C(=O)Nc3cc(Cl)ccc3C(=O)O)cc2C1=O (configuration not stated) | 1.4 | 0.002 | inhibition [3]: < 1%; inhibition [6]: < 1%
O=C1COc2ccc(C(=O)CSc3nnc(-c4ccccc4)c(-c4ccccc4)n3)cc2N1 |  | 0.29 | 
Cc1[nH]c2ccccc2c1C(=O)C(C)Sc1nnc(-c2ccccc2)c(-c2ccccc2)n1 (configuration not stated) |  | 2.1 | 
Cc1ccc([N+](=O)[O-])cc1NC(=O)CSc1nnc(CNc2c(C)cccc2C)n1C | 0.7 | 0.0093 | inhibition [3]: 8%; inhibition [4]: < 1%; inhibition [5]: < 1%; inhibition [6]: < 1%
Cc1ccc(Cl)c(NC(=O)CSc2nnc(CNc3c(C)cccc3C)n2C)c1 |  | 0.2 | 
CCn1c2ccccc2c2cc(-c3cc(C(=O)O)c4c(ccc5ccccc54)n3)ccc21 | > 200 | 0.1 | 
O=C(CCCSc1nnc(-c2ccccc2)c(-c2ccccc2)n1)c1ccccc1 |  | 50.8 | 
Cc1ccc(-c2nnc(SCC(=O)c3ccc(CC(N)=O)s3)nc2-c2ccc(C)cc2)cc1 |  | 0.64 | 
